Among the data in ChEMBL document CHEMBL4316616, “Efficacy of TLR7 agonistic imidazoquinoline as immunochemotherapeutic agent against P. Berghei ANKA infected rodent host” (Bioorg Med Chem Lett, 2019) are Activity values, retold here.

The source made the active and inactive calls. No cut-off for these calls is given here.

Series [1] can be described thus: Toxicity in Laca mouse infected with Plasmodium berghei ANKA assessed as death at 10 ug, ip administered for 4 days measured on day 10 and 21. Format: organism-based. To be noted: in vivo, 96 h. In outline:
(§1)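 Six mice per group received 1x10⁶ parasitized RBCs (P. berghei ANKA) i.p. on D0. TLR7 agonist was given i.p., 0.2 mL/mouse, daily D0–D3. PBS-treated infected and uninfected groups served as controls. Survival was monitored alongside parasitemia from Giemsa-stained thin blood smears.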

Series [2] has as its system Plasmodium berghei. As to the kind of experiment: Antiparasitic activity against Plasmodium berghei ANKA infected in Laca mouse assessed as reduction in CD4+ cell level in brain at 10 ug, ip administered for 4 days measured on day 10 and 21 by flow cytometry. Format: functional, organism-based. (In general: In flow cytometry, cells or beads pass a laser one at a time.)

Series [3] deals with Plasmodium berghei. Put plainly: Antiparasitic activity against Plasmodium berghei ANKA infected in Laca mouse assessed as parasitemia at 10 ug, ip co-administered with chloroquine for 4 days measured on day 30 by Giemsa-staining based assay. Format: functional.
Series [4] has as its system Plasmodium berghei. As to the kind of experiment: Antiparasitic activity against Plasmodium berghei ANKA infected in Laca mouse assessed as increase in serum IL-10 level at 10 ug, ip co-administered with chloroquine for 4 days measured on day 10 by sandwich ELISA. Format: functional, organism-based. Background: In an ELISA, binding on a coated surface is turned into a signal by an enzyme label.

Series [5] has as its system Plasmodium berghei. As to the kind of experiment: Antiparasitic activity against Plasmodium berghei ANKA infected in Laca mouse assessed as increase in CD3+ cell level in spleen at 10 ug, ip co-administered with chloroquine for 4 days measured on day 10 by flow cytometry. The format is functional, organism-based.
Series [6] is described as follows: Toxicity in Laca mouse infected with Plasmodium berghei ANKA assessed as death at 10 ug, ip co-treated with chloroquine for 4 days measured on day 30. To be noted: in vivo, 96 h.
Test in series [7]: as above
To be noted: in vivo, 96 h. This is another data set of the same source.

A short description of series [8]: Toxicity in Laca mouse infected with Plasmodium berghei ANKA assessed as death at 10 ug, ip administered for 4 days measured on day 15. Format: organism-based. To be noted: in vivo, 96 h. In outline:
as §1

The test system of series [9] is Plasmodium berghei. As to the kind of experiment: Antiparasitic activity against Plasmodium berghei ANKA infected in Laca mouse assessed as increase in Treg cell level in spleen at 10 ug, ip administered for 4 days measured on day 10 and 21 by flow cytometry. The format is functional, organism-based.
Series [10] deals with Plasmodium berghei. Put plainly: Antiparasitic activity against Plasmodium berghei ANKA infected in Laca mouse assessed as increase in serum IL-27 level at 10 ug, ip co-administered with chloroquine for 4 days measured on day 10 by sandwich ELISA. The format is functional, organism-based.

With `CCCCc1nc2c(N)nc3ccccc3c2n1Cc1ccccc1`, the Activity result is recorded as “Toxic” in series [1]; 11.65% in the series on Plasmodium berghei [3]; “Toxic” in [6]; “Toxic” in [7]; “Toxic” in [8]. Moreover, the outcome with Plasmodium berghei [2], in the series on Plasmodium berghei [4], in the series on Plasmodium berghei [5], in the series with Plasmodium berghei [9] and with Plasmodium berghei [10] was Active.
